Measurements taken from ChEMBL document CHEMBL4406805, “Development of Inhibitors against Mycobacterium abscessus tRNA (m1G37) Methyltransferase (TrmD) Using Fragment-Based Approaches” (J Med Chem, 2019).
In brackets after ≈: the same amount, converted by molar mass. Activity calls are given as the source filed them. The rule behind the calls is not given here.

Legend:
[1] = system: Mycobacterium tuberculosis; test: Antimycobacterial activity against Mycobacterium tuberculosis H37Rv incubated for 2 weeks in presence of 7H9/glucose medium; assay type: functional; conditions: 336 h
[2] = Binding affinity to Mycobacterium abscessus N-terminal His-tagged 3C protease linked full length tRNA (m1-G37) methyltransferase expressed in Escherichia coli BL21(DE3) by isothermal titration calorimetry; design: species or system Mycobacteroides abscessus
Method in brief: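 ITC at 25 °C. TrmD (33 or 100 μM in cell) was dialysed overnight at 4 °C into 50 mM HEPES pH 7.5, 500 mM NaCl, 5% glycerol, with final DMSO 2–10%. Ligand:protein was 10–20:1. A 0.2 μL injection was discarded, followed by 19×2 or 39×1 μL injections at 60–150 s spacing. No-protein blanks were subtracted. Data were fitted to a one-site model (N fixed at 1 for weak binders). Mostly n = 1 with fit error; SD when n > 1.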

[3] = system: Mycobacteroides abscessus; test: Binding affinity to Mycobacterium abscessus N-terminal His-tagged 3C protease linked full length tRNA (m1-G37) methyltransferase expressed in Escherichia coli BL21(DE3) assessed as change in melting temperature at 100 uM by SYPRO Orange dye based DSF assay
Method in brief: (§1)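 DSF with 10 μM Mab TrmD (His-tag cleaved) in 50 mM HEPES pH 7.5, 500 mM NaCl, 5x SYPRO Orange. Final DMSO was 5%, either as ligand stock or as DMSO alone. Samples were ramped from 25 to 95 °C in 0.5 °C steps of 30 s. ΔTm was taken relative to the DMSO control.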

[4] = system: Mycobacterium tuberculosis; test: Antimycobacterial activity against Mycobacterium tuberculosis H37Rv incubated for 2 weeks in presence of GAST-Fe medium; assay type: functional; conditions: 336 h
[5] = system: Mycobacterium tuberculosis; test: Antimycobacterial activity against Mycobacterium tuberculosis H37Rv incubated for 2 weeks in presence of 7H9/DPPC medium; assay type: functional; conditions: 336 h
[6] = Antimycobacterial activity against Mycobacterium abscessus subsp. abscessus ATCC 19977 by CLSI M07-A9 protocol based method; assay type: functional; conditions: Mycobacteroides abscessus
[7] = system: Mycobacterium tuberculosis; test: Antimycobacterial activity against Mycobacterium tuberculosis H37Rv incubated for 2 weeks in presence of 7H9/ADC medium; assay type: functional; conditions: 336 h
[8] = system: Mycobacteroides abscessus; test: Binding affinity to Mycobacterium abscessus N-terminal His-tagged 3C protease linked full length tRNA (m1-G37) methyltransferase expressed in Escherichia coli BL21(DE3) assessed as change in melting temperature at 5 mM by SYPRO Orange dye based DSF assay; method in brief: as §1
[9] = system: Mycobacteroides abscessus; test: Binding affinity to Mycobacterium abscessus N-terminal His-tagged 3C protease linked full length tRNA (m1-G37) methyltransferase expressed in Escherichia coli BL21(DE3) after 15 mins by mass Spectrometry
Method in brief: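 Native nanoESI-MS. His-tag was removed with 3C protease before IMAC and gel filtration. TrmD was exchanged into 200 mM ammonium acetate pH 7.0. Protein (20 μM in titration) was equilibrated at room temperature for at least 15 min alone or with ligand (12.5–100 μM; 100 μM for screening) in 5% DMSO. Read-out was ligand occupancy (singly or doubly bound) of the 13+ and 14+ charge states.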

[10] = system: Mycobacteroides abscessus; test: Binding affinity to Mycobacterium abscessus N-terminal His-tagged 3C protease linked full length tRNA (m1-G37) methyltransferase expressed in Escherichia coli BL21(DE3) by reverse isothermal titration calorimetry
Method in brief: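 Reverse ITC at 25 °C. 420 μM TrmD was injected into 35 μM ligand in the cell. Buffer was 50 mM HEPES pH 7.5, 500 mM NaCl, 5% glycerol with DMSO; blank titrations were subtracted. Data were fitted to a one-site binding model, otherwise as for forward titrations.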

CN1CCN(Cc2ccc(Cn3ccc4ccc(-c5[nH]nc(N)c5C#N)cc43)cc2)CC1
MIC [1]: 12.5 µM
Kd [2]: 73 µM
ΔTm [3]: 12 °C
MIC [4]: 25 µM
MIC [5]: 6.3 µM
MIC [6]: 50 µM (≈ 21.3 µg/mL)

N#Cc1c(N)n[nH]c1-c1ccc2ccn(Cc3ccncc3)c2c1
MIC [7]: > 100 µM
Kd [2]: 0.12 µM
ΔTm [3]: 11.5 °C
MIC [4]: 50 µM
MIC [6]: 50 µM (≈ 15.7 µg/mL)

CCNC(=O)c1cn[nH]c1
ΔTm [8]: 0.4 °C

Nc1cc(-c2ccccc2)n[nH]1
ΔTm [8]: 1.5 °C

N#Cc1c(N)n[nH]c1-c1ccc2ccn(Cc3ccccn3)c2c1
Kd [2]: 0.5 µM
ΔTm [3]: 8.3 °C

COc1cccc(Cn2ccc3ccc(-c4cc(N)n[nH]4)cc32)c1
Kd [2]: 13 µM
ΔTm [3]: 4.6 °C

Cc1c(N)n[nH]c1-c1ccc2ccn(Cc3ccc(CN4CCCC4)cc3)c2c1
ΔTm [3]: 6.1 °C

Cc1ccc(-c2cc(N)[nH]n2)cc1
ΔTm [8]: 1.4 °C

N#Cc1c(N)n[nH]c1-c1ccc2ccn(Cc3cccnc3O)c2c1
Kd [2]: 3.2 µM
ΔTm [3]: 5.5 °C

N#Cc1c(N)n[nH]c1-c1ccc2ccn(Cc3ccnc4ccccc34)c2c1
ΔTm [3]: 10.3 °C

N#Cc1c(N)n[nH]c1-c1ccc2ccn(Cc3cccnc3)c2c1
Kd [2]: 0.18 µM
ΔTm [3]: 10.5 °C

NC(=O)c1ccccc1Cn1ccc2ccc(-c3cc(N)n[nH]3)cc21
ΔTm [3]: 1.4 °C

O=C(OCc1ccccc1)c1cn[nH]c1
Kd [2]: 33 µM
ΔTm [3]: 3.1 °C

O=C(O)c1ccc2cc[nH]c2c1
ΔTm [8]: -0.6 °C

CCOC(=O)c1cnn(CC#Cc2cc(COC(=O)c3cn[nH]c3)cc(OC)c2)c1
Kd [2]: 4.6 µM
ΔTm [3]: 9.6 °C

N#Cc1c(N)n[nH]c1-c1ccc2ccn(Cc3ccc(CN4CCCC4)cc3)c2c1
MIC [1]: 25 µM
Activity [9]: Active
MIC [7]: > 100 µM
Kd [2]: 27 µM
ΔTm [3]: 12.9 °C
MIC [5]: 12.5 µM
MIC [6]: 50 µM (≈ 19.8 µg/mL)

O=C(OCc1ccc([N+](=O)[O-])cc1)c1cn[nH]c1
ΔTm [3]: 0.4 °C

N#Cc1c(N)n[nH]c1-c1ccc2c(Cl)cn(Cc3cccnc3)c2c1
Kd [2]: 8.5 µM
ΔTm [3]: 5.8 °C

CCOc1cccc(COC(=O)c2cn[nH]c2)c1
Kd [2]: 11 µM
ΔTm [3]: 3.1 °C

Nc1cc(-c2ccc3ccn(Cc4ccccn4)c3c2)[nH]n1
Kd [2]: 12 µM
ΔTm [3]: 3.1 °C

OB(O)c1ccc2cc[nH]c2c1
ΔTm [8]: 4 °C
Kd [2]: 260 µM

N#Cc1c(N)n[nH]c1-c1ccc2ccn(Cc3ccccc3)c2c1
Activity [9]: Active
ΔTm [3]: 10.1 °C

COC(=O)c1ccc(COC(=O)c2cn[nH]c2)cc1
ΔTm [3]: 0.9 °C

CCOC(=O)c1cn[nH]c1
ΔTm [8]: 4 °C
Kd [2]: 89 µM
ΔTm [3]: 0.4 °C

N#Cc1c(N)n[nH]c1-c1ccc2ccn(Cc3ccc(CN4CCCCC4)cc3)c2c1
MIC [1]: 25 µM
MIC [7]: 100 µM
ΔTm [3]: 12.6 °C
MIC [4]: 50 µM
MIC [6]: 50 µM (≈ 20.5 µg/mL)

COc1cccc(COC(=O)c2cn[nH]c2)c1
Kd [2]: 14 µM
ΔTm [3]: 3.5 °C

COc1ccc(-c2cc(N)[nH]n2)cc1
ΔTm [8]: 3 °C
Kd [2]: 170 µM

OB(O)c1ccc2[nH]ccc2c1
ΔTm [8]: 1.3 °C

O=C(OCc1cccc(OCCc2ccccc2)c1)c1cn[nH]c1
ΔTm [3]: 3 °C

N#Cc1c(N)n[nH]c1-c1ccc2ccn(Cc3ccc(CN4CCCC4)cn3)c2c1
Kd [2]: 92 µM
ΔTm [3]: 12 °C
MIC [6]: 50 µM (≈ 19.9 µg/mL)

COc1cccc(-c2cc(N)n[nH]2)c1
ΔTm [8]: -0.5 °C

Nc1cc(-c2ccc3ccn(Cc4ccc(CN5CCCC5)cc4)c3c2)[nH]n1
MIC [1]: 12.5 µM
MIC [7]: 100 µM
Kd [2]: 490 µM
ΔTm [3]: 7 °C
MIC [4]: 25 µM
MIC [5]: 6.3 µM
MIC [6]: 50 µM (≈ 18.6 µg/mL)

N#Cc1c(N)n[nH]c1-c1ccc2cc[nH]c2c1
Kd [2]: 5 µM
ΔTm [3]: 4.4 °C

CN1CCCC(Cn2ccc3ccc(-c4[nH]nc(N)c4C#N)cc32)C1 (racemic)
Activity [10]: Active
Kd [2]: 0.36 µM
ΔTm [3]: 10.9 °C

Nc1cc(-c2ccc3ccn(Cc4ccccc4)c3c2)[nH]n1
Activity [9]: Active
Kd [2]: 19 µM
ΔTm [3]: 3.4 °C

Nc1cc(-c2ccc3ccn(Cc4ccc(CN5CCCCC5)cc4)c3c2)[nH]n1
MIC [1]: 25 µM
MIC [7]: > 100 µM
ΔTm [3]: 7.2 °C
MIC [4]: 50 µM
MIC [5]: 12.5 µM
MIC [6]: 50 µM (≈ 19.3 µg/mL)

N#Cc1c(N)n[nH]c1-c1ccc2ccn(Cc3ccc(O)nc3)c2c1
Kd [2]: 1.3 µM
ΔTm [3]: 8.3 °C

COc1cc(COC(=O)c2cn[nH]c2)cc(-c2cccnc2)c1
Kd [2]: 6.7 µM
ΔTm [3]: 3.8 °C

N#Cc1c(N)n[nH]c1-c1ccc2ccn(Cc3ccc(CN4CCOCC4)cc3)c2c1
MIC [1]: 100 µM
MIC [7]: > 100 µM
ΔTm [3]: 12.6 °C
MIC [4]: 50 µM
MIC [5]: 50 µM
MIC [6]: 50 µM (≈ 20.6 µg/mL)

COc1cc(COC(=O)c2cn[nH]c2)cc(N2CCCC2)c1
Kd [2]: 10 µM
ΔTm [3]: 3 °C

N#Cc1cccc(COC(=O)c2cn[nH]c2)c1
Kd [2]: 30 µM
ΔTm [3]: 2.8 °C

COc1cc(COC(=O)c2cn[nH]c2)cc(Cc2cccnc2)c1
Kd [2]: 12 µM
ΔTm [3]: 3 °C

N#Cc1ccccc1Cn1ccc2ccc(-c3cc(N)n[nH]3)cc21
Kd [2]: 12 µM
ΔTm [3]: 4.4 °C

CC(C)N1CCN(Cc2ccc(Cn3ccc4ccc(-c5[nH]nc(N)c5C#N)cc43)cc2)CC1
MIC [1]: 2.3 µM
MIC [7]: 12.5 µM
ΔTm [3]: 11.9 °C
MIC [4]: 6.3 µM
MIC [5]: 1.6 µM
MIC [6]: 50 µM (≈ 22.7 µg/mL)

O=C(OCc1cccc(OCc2ccccn2)c1)c1cn[nH]c1
ΔTm [3]: 2.5 °C

COc1ccc(Cn2ccc3ccc(-c4cc(N)n[nH]4)cc32)cc1
Kd [2]: 59 µM
ΔTm [3]: 3.4 °C

CN1CCCCC1Cn1ccc2ccc(-c3[nH]nc(N)c3C#N)cc21 (racemic)
Kd [2]: 0.59 µM
ΔTm [3]: 8.8 °C

COC(=O)COc1cccc(COC(=O)c2cn[nH]c2)c1
Kd [2]: 10 µM
ΔTm [3]: 2.6 °C

Nc1cc(-c2ccc3cc[nH]c3c2)[nH]n1
ΔTm [8]: 4.8 °C
Kd [2]: 110 µM
ΔTm [3]: 1.1 °C
